Assay results from paper PMC12188530 (RSC Advances, 2025).
In brackets after ≈: the same amount, converted by molar mass. Where a name gives a salt, the structure may show the parent alone.

Assays:
S. aureus ATCC 43300 [1] = assay: Time-kill kinetics; format: cell-based, Staphylococcus aureus; details: 2 × MIC; for re-growth of the bacteria: after 24 hours; for log reduction in CFU: within 2 to 4 hours
Summary of the method: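 Culture grown to OD600 0.5 (5 × 10^8 CFU mL−1), then diluted 1000-fold in CA-MHB. Test compound added at 2 × MIC, with ciprofloxacin (2 × MIC) and untreated controls. Incubated at 37 °C with 200 rpm shaking and sampled at 0, 2, 4, 8, 12 and 24 h. Samples plated on MHA for 24 h at 37 °C, and CFU mL−1 determined. Run in triplicate.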

S. aureus ATCC 43300 [2] = assay: MIC and MBC by micro broth dilution; format: cell-based, Staphylococcus aureus
[3] = target: T1, S. aureus ATCC 43300 Sortase A (Staphylococcus aureus, UniProt Q2FV99); assay: Sortase A activity assay by FRET; format: biochemical
T1 sequence (Q2FV99 60-206): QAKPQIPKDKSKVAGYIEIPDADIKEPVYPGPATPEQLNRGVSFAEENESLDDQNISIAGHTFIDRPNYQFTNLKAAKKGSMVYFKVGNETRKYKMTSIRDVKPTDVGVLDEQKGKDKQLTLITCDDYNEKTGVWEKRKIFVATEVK

Cytotoxicity assay = format: cell-based; details: human, HepG2 cells
[4] = test system: S. aureus ATCC 43300 biofilm; assay: Biofilm growth inhibition assay; format: cell-based, Staphylococcus aureus; details: at MIC, 24 hours
Summary of the method: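 S. aureus grown in TSB at 37 °C for 24 h, then diluted 1:100 in TSB with 0.1% glucose. […] Planktonic cells removed, wells PBS-washed, dried 10 min and stained with 0.1% crystal violet (10 min, 25 °C). Stain solubilized in 33% acetic acid (30 min, RT, shaking) and read at A600. Percent inhibition calculated against untreated control, in triplicate with three biological replicates.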

S. aureus ATCC 43300 [5] = assay: Thigh infection in a neutropenic mouse; format: in vivo; details: BALB/C mice, group n = 4, 100 mg kg^−1 oral
Summary of the method: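 Female BALB/c mice, 6–8 weeks old, n = 4 per group, made neutropenic with cyclophosphamide i.p. (150 mg kg−1 on day −4, 100 mg kg−1 on day −1). Right thigh infected i.m. with 5 × 10^5 CFU per mouse. At 4 h, test compound given orally at 100 mg kg−1, alongside vancomycin 100 mg kg−1 oral and a sunflower oil vehicle group. At 24 h, thighs homogenized in PBS and CFU plated on MHA, in triplicate per mouse.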

[6] = test system: S. aureus ATCC 43300 invasion in macrophage (THP1); assay: Macrophage invasion assay; format: cell-based, Staphylococcus aureus; details: THP1, MIC and 2 × MIC
[7] = test system: S. aureus ATCC 43300 membrane potential; assay: Membrane potential perturbation assay; format: cell-based, Staphylococcus aureus; details: MIC and 2 × MIC
Summary of the method: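 Cells pelleted at 2400×g for 10 min and resuspended in PBS at OD600 1.0. DiOC2(3) added to 30 μM final. Cells mixed with test compound at MIC and 2 × MIC. CCCP served as positive control and untreated cells as negative control; n = 3, mean ± SD.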

Sortase A = target: T2, Sortase A (Staphylococcus aureus, UniProt Q2FV99); assay: Fluorescence quenching assay; format: binding; details: compounds 0 to 128 μg mL^−1
T2 sequence (Q2FV99 60-206): T1 sequence (Q2FV99 60-206)

[8] = Staphylococcus aureus, ATCC43300, 18 h
[9] = Staphylococcus aureus, ATCC43300, 18 h, S. aureus ATCC 43300, MHB, 37 °C, 18 hours

Row | Structure (SMILES) | log reduction in colony-forming units (CFU) from the initial inoculum (S. aureus ATCC 43300 [1]) [log] | time within which the bacteria were eliminated (S. aureus ATCC 43300 [1]) [h] | MBC (S. aureus ATCC 43300 [2]; [8]) [µg/mL] | MIC (S. aureus ATCC 43300 [2]; [8]) [µg/mL] | inhibition at 128 µg/mL [3] [%] | viability at 24 h, 1 × MIC (Cytotoxicity assay) [%] | biofilm growth inhibition [4] [%] | % inhibition ([3]; concentration 128 μg mL^−1) [%] | MIC (S. aureus ATCC 43300 [2]; [9]) [µg/mL] | death during the experiment (S. aureus ATCC 43300 [5]) | re-growth of the bacteria (S. aureus ATCC 43300 [1]) | log reduction in CFU (S. aureus ATCC 43300 [1]) [log] | S. aureus ATCC 43300 invasion of macrophages [6] | viability at 24 h, 2 × MIC (Cytotoxicity assay) [%] | MIC (S. aureus ATCC 43300 [2]; S. aureus ATCC 43300, MHB, 37 °C, 18 hours) [µg/mL] | inhibitory activity against the enzyme (in words) ([3]; FRET assay) | membrane potential disruption [7] | dose-dependent quenching of Sortase A fluorescence intensity (Sortase A)
1 | c1ccc2c(c1)Sc1ccccc1N2CC1CN2CCC1CC2 (centres unmarked) [Mequitazine] | ≥ 3 | 12 to 24 | 128 (≈ 397 µM) | 64 (≈ 198 µM) | 64 | 30 | 95 |  |  |  |  |  |  |  |  |  |  | 
2 | O.O=c1c(O)c(-c2ccc(O)c(O)c2)oc2cc(O)cc(O)c12 [Quercetin hydrate] |  |  |  |  |  |  |  | 73 |  |  |  |  |  |  |  |  |  | 
3 | CCOC(=O)C1=C(COCCN)NC(C)=C(C(=O)OC)C1c1ccccc1Cl (centres unmarked) [Amlodipine besylate] | ≥ 3 | 4 to 24 | 128 |  | 57 | 60 | 40 |  | 64 |  |  |  |  |  |  |  |  | 
4 | CN1CCN(CCCN2c3ccccc3Sc3ccc(Cl)cc32)CC1 [Prochlorperazine dimaleate] |  |  |  |  |  | 86 | 67 |  | 32 | One BALB/C died during the experiment | re-growth of the bacteria was observed after 24 hours | ~2 | successfully reduced MRSA invasion of macrophages at 2 × MIC | ~50 |  |  |  | 
5 | CN(C)CCCN1c2ccccc2Sc2ccc(C(F)(F)F)cc21 [Triflupromazine hydrochloride] |  |  |  |  | 48 | 63 | 19 |  | 32 |  | re-growth of the bacteria was observed after 24 hours | ~2 |  |  |  |  |  | 
6 | CN(C)C(=O)C(CCN1CCC(O)(c2ccc(Cl)cc2)CC1)(c1ccccc1)c1ccccc1 [Loperamide hydrochloride] | ≥ 3 | 8 to 12 | 128 |  |  | 84 | 95 |  | 32 |  | re-growth of the bacteria was observed after 24 hours |  |  |  | 64 | except loperamide hydrochloride | significant reduction only at 2 × MIC | except loperamide hydrochloride
7 | CN(C)CCCN1c2ccccc2Sc2ccc(Cl)cc21 [Chlorpromazine hydrochloride] | ≥ 3 | 8 to 12 |  |  | 49 | 28 | 93 |  | 32 |  | re-growth of the bacteria was observed after 24 hours |  |  |  |  |  |  | 
